PubChem BioAssay
Active and inactive are the calls of the source.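 Rule for the calls, unless noted: active = GFP response above 150% of the DMSO level; inconclusive = fewer than 70 events counted for a yeast strain; inactive = the rest.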

Legend:
[1] = hit retest on RPL19A-GFP reporter strain – cell-based, S. cerevisiae, flow cytometry, cherry picks, mother/daughter gates, confirmation (AID 2270;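 active = GFP response below 50% of the DMSO control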); conditions: 3 h, at 10 µM, stronger effect = lower value, 100 = same GFP as DMSO wells
[2] = yeast TOR pathway reporter LAP4-GFP change – cell-based, cherry picks, flow cytometry, mother/daughter gates, confirmation (AID 2271;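 active = GFP response above 150% of the DMSO control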;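 note: ratio of sample to DMSO plate mean so 100% equals DMSO level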); conditions: S. cerevisiae LAP4-GFP strain, 3 h, at 10 µM, stronger effect = higher value, 100 means same as DMSO control
Method in brief: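 Material: Alexa 633-stained baker's yeast GFP-fusion strain; Compound dosing: single test-compound dose, 10 µM final; Incubation: 30 °C, 3 h compound incubation, rotating; Detection: HT flow cytometry, GFP fluorescence channel; Control set: positive rapamycin (400 ng/mL), negative DMSO.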

[3] = TOR pathway reporter MEP2-GFP, retest of hits – S. cerevisiae, flow cytometry GFP, cherry picks, confirmation (AID 2272;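 active = GFP response above 150% of the DMSO control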;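 note: ratio of well signal to plate DMSO mean so 100% equals DMSO level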); conditions: S. cerevisiae MEP2-GFP strain, 3 h, at 10 µM, stronger effect = higher value
[4] = yeast AGP1-GFP fluorescence change, single-dose – cell-based, flow cytometry, S. cerevisiae, cherry picks, confirmation (AID 2273);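 note: median GFP channel fluorescence over the whole cell population gate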; conditions: S. cerevisiae AGP1-GFP strain, 3 h, at 10 µM
[5] = TOR pathway CIT2 reporter hit retest – S. cerevisiae, GFP fusion, cherry picks, mother/daughter gates, confirmation (AID 2274); conditions: S. cerevisiae CIT2-GFP strain, flow cytometry, 3 h, at 10 µM, stronger effect = higher value
[6] = measured here: daughter cell gate
[7] = measured here: mother cell gate
[8] = measured here: daughter cell gate response
[9] = measured here: mother cell gate response

| Compound | GFP response vs DMSO [1] | GFP response vs DMSO [1, 6] [%] | GFP response vs DMSO [1, 7] [%] | GFP response relative to DMSO [2] | GFP response relative to DMSO [2, 8] [%] | GFP response relative to DMSO [2, 9] [%] | GFP response vs DMSO [3] | GFP response, % of DMSO [4] | GFP response, % of DMSO [5] | GFP response, % of DMSO [5, 6] [%] | GFP response, % of DMSO [5, 7] [%] |
| --- | --- | --- | --- | --- | --- | --- | --- | --- | --- | --- | --- |
| N#C/C(=C\c1c(N(Cc2ccccc2)Cc2ccccc2)nc2ccccn2c1=O)C(N)=O | 98.4% (inactive) | 99.2 | 98.2 | 99.8% (inactive) | 97.2 | 102 | 102% (inactive) | 104% (inactive) | 106% (inactive) | 101 | 109 |
| Cc1cc(=O)oc2cc(OC(C)C(=O)NC3CCCC3)ccc12 (stereo not drawn) | 102% (inactive) | 100 | 102 | 95.7% (inactive) | 94.2 | 95.2 | 101% (inactive) | 105% (inactive) | 95.9% (inactive) | 93.8 | 95.6 |
| Cc1c(C(=O)NCCSCc2cccc(C(F)(F)F)c2)cnn1-c1ccc(F)cc1 | 102% (inactive) | 103 | 103 | 98.8% (inactive) | 96.5 | 98.5 | 104% (inactive) | 99.1% (inactive) | 108% (inactive) | 102 | 108 |
| COc1ccc(Cl)cc1C(Nc1cccnc1)c1ccc2cccnc2c1O (stereo not drawn) | 97% (inactive) | 98.8 | 95.2 | 121% (inactive) | 109 | 127 | 116% (inactive) | 97.1% (inactive) | 109% (inactive) | 115 | 101 |
| NC(=O)COc1ccc(C(=O)/C=C2/C(=O)Nc3ccccc32)cc1 | 94% (inactive) | 93.4 | 81 | 95.4% (inactive) | 91.2 | 96.1 | 94.1% (inactive) | 107% (inactive) | 101% (inactive) | 103 | 101 |
| COc1ccccc1-c1nnc(NC(=O)c2ccc(S(=O)(=O)N(C)Cc3ccccc3)cc2)o1 | 100% (inactive) | 98.8 | 100 | 95.3% (inactive) | 95 | 94.6 | 104% (inactive) | 98.9% (inactive) | 97.8% (inactive) | 98.3 | 98 |
| CCCCN(CCCC)S(=O)(=O)c1ccc(C(=O)Nc2nnc(COC)o2)cc1 | 106% (inactive) | 106 | 103 | 131% (inactive) | 140 | 126 | 149% (inactive) | 106% (inactive) | 100% (inactive) | 103 | 101 |
| O=S(=O)(c1ccc(C2CCCCC2)cc1)N1CCOCC1 | 92.4% (inactive) | 92.7 | 90.1 | 102% (inactive) | 97.5 | 105 | 105% (inactive) | 102% (inactive) | 100% (inactive) | 93.8 | 101 |
| CCOC(=O)C(=CNNc1ccccc1)C(=O)OCC | 106% (inactive) | 105 | 105 | 136% (inactive) | 133 | 140 | 113% (inactive) | 102% (inactive) | 103% (inactive) | 101 | 103 |
| CC1CCCCN1S(=O)(=O)c1ccc(C(=O)Nc2nnc(-c3ccccc3Cl)o2)cc1 (stereo not drawn) | 97.8% (inactive) | 97.9 | 98.4 | 94.1% (inactive) | 94.4 | 91.9 | 102% (inactive) | 98.3% (inactive) | 99.7% (inactive) | 101 | 98.5 |
| COc1cc(/C=C2/C(=O)ON=C2c2ccccc2)ccc1O | 105% (inactive) | 108 | 100 | 105% (inactive) | 108 | 102 | 121% (inactive) | 107% (inactive) | 125% (inactive) | 132 | 112 |
| C/C(=N\NC(=O)COc1ccccc1-c1ccccc1)c1ccccn1 | 101% (inactive) | 99.1 | 102 | 145% (inactive) | 136 | 162 | 96.6% (inactive) | 94.5% (inactive) | 102% (inactive) | 106 | 97.7 |
| O=C(/C=C/c1c(F)cccc1Cl)c1ccc(F)cc1 | 104% (inactive) | 104 | 101 | 118% (inactive) | 120 | 120 | 157% (inactive) | 104% (inactive) | 126% (inactive) | 129 | 120 |
| Cc1cc(C)c(S(=O)(=O)NCC23C=CC(O2)C2C(=O)N(c4ccccc4)C(=O)C23)c(C)c1 (stereo not drawn) | 102% (inactive) | 103 | 103 | 105% (inactive) | 105 | 108 | 102% (inactive) | 100% (inactive) | 104% (inactive) | 101 | 105 |
| COc1ccc2c(c1)c(/C=C/c1cc[n+](C)cc1)cn2C | 105% (inactive) | 107 | 106 | 136% (inactive) | 143 | 134 | 162% (inactive) | 111% (inactive) | 150% (inactive) | 158 | 145 |
| O=C(Nc1nc2ccc(F)cc2s1)c1ccccn1 | 102% (inactive) | 102 | 99.3 | 185% (active) | 156 | 193 | 116% (inactive) | 107% (inactive) | 99.7% (inactive) | 105 | 92.8 |
| CCCCN(CC)S(=O)(=O)c1ccc(C(=O)Nc2nnc(-c3ccccc3Cl)o2)cc1 | 98.8% (inactive) | 99.1 | 98.5 | 97.9% (inactive) | 99.2 | 98.3 | 109% (inactive) | 92.7% (inactive) | 98.3% (inactive) | 99.1 | 98.5 |

| Compound | GFP response vs DMSO [1] | GFP response vs DMSO [1, 6] [%] | GFP response vs DMSO [1, 7] [%] | GFP response relative to DMSO [2] | GFP response relative to DMSO [2, 8] [%] | GFP response relative to DMSO [2, 9] [%] | GFP response vs DMSO [3] | GFP response, % of DMSO [4] | GFP response, % of DMSO [5] | GFP response, % of DMSO [5, 6] [%] | GFP response, % of DMSO [5, 7] [%] |
| --- | --- | --- | --- | --- | --- | --- | --- | --- | --- | --- | --- |
| Oc1ccc(Cl)cc1-c1cc(-c2ccco2)[nH]n1 | 103% (inactive) | 100 | 104 | 95% (inactive) | 94.1 | 96.2 | 109% (inactive) | 88.2% (inactive) | 102% (inactive) | 99.7 | 101 |
| COc1ccccc1N1CCN(C2CCCN(Cc3cc(F)cc(F)c3)C2)CC1 (stereo not drawn) | 96% (inactive) | 97.3 | 95.9 | 98.9% (inactive) | 97.5 | 98.4 | 99.3% (inactive) | 102% (inactive) | 103% (inactive) | 99.3 | 104 |
| Cc1nnc(NC(=O)c2nc(S(=O)(=O)Cc3ccccc3C)ncc2Cl)s1 | 97.1% (inactive) | 96.4 | 94.4 | 98.9% (inactive) | 99 | 97.4 | 99.3% (inactive) | 98.2% (inactive) | 97.2% (inactive) | 97.6 | 96 |
| Cc1cc(N2CCC(C)CC2)n2nc(C)c(-c3ccccc3)c2n1 | 101% (inactive) | 101 | 101 | 97.7% (inactive) | 93.6 | 97.5 | 104% (inactive) | 98.4% (inactive) | 101% (inactive) | 102 | 99.1 |
| CCOc1ccc(/C=C2\N=C(c3cccs3)OC2=O)cc1OC | 95% (inactive) | 95.2 | 93.9 | 98.2% (inactive) | 97.5 | 99.4 | 101% (inactive) | 94.5% (inactive) | 97.3% (inactive) | 95.6 | 98.1 |
| CCCc1nnc(NC(=O)c2nc(S(=O)(=O)Cc3cccc(C)c3)ncc2Cl)s1 | 95.1% (inactive) | 96.4 | 95.2 | 106% (inactive) | 102 | 107 | 103% (inactive) | 101% (inactive) | 97.2% (inactive) | 99.3 | 98.2 |
| Cc1ccc(/C=C2/NC(=O)N(Cc3ccccc3)C2=O)o1 | 98.4% (inactive) | 99.8 | 98.8 | 112% (inactive) | 110 | 113 | 101% (inactive) | 101% (inactive) | 103% (inactive) | 105 | 101 |
| O=C(Sc1cccc2cccnc12)c1ccccc1Br | 96.8% (inactive) | 92.3 | 98.5 | 151% (active) | 144 | 153 | 122% (inactive) | 95.8% (inactive) | 114% (inactive) | 115 | 112 |
| COc1ccccc1-c1noc(CCC(=O)Nc2cccc(C(F)(F)F)c2)n1 | 98.2% (inactive) | 97.9 | 98.5 | 102% (inactive) | 104 | 100 | 107% (inactive) | 102% (inactive) | 100% (inactive) | 101 | 94.4 |
| O=C1[C@@H]2C3C=CC(O3)[C@@H]2C(=O)N1c1ccccc1 | 101% (inactive) | 102 | 100 | 107% (inactive) | 107 | 109 | 101% (inactive) | 107% (inactive) | 100% (inactive) | 101 | 100 |
| COc1ccc(OC)c(/C=C/C(=O)c2ccc(Cl)cc2)c1 | 92.2% (inactive) | 91.9 | 92 | 104% (inactive) | 97.6 | 105 | 96.2% (inactive) | 98.5% (inactive) | 101% (inactive) | 101 | 101 |
| O=C1C(=O)c2ccc(-c3ccccc3)cc2-c2ccccc21 | 102% (inactive) | 104 | 102 | 117% (inactive) | 110 | 124 | 115% (inactive) | 90.4% (inactive) | 107% (inactive) | 106 | 102 |
| COc1ccc(C(=O)/C=C/c2ccccc2C(F)(F)F)cc1 | 100% (inactive) | 99.1 | 99.5 | 99.2% (inactive) | 99.2 | 98.3 | 100% (inactive) | 99.7% (inactive) | 107% (inactive) | 106 | 107 |
| Oc1ccc(-c2csc(-c3ccccc3)n2)cc1O | 97% (inactive) | 93.2 | 96.5 | 124% (inactive) | 120 | 129 | 101% (inactive) | 96% (inactive) | 93.4% (inactive) | 93.7 | 90.8 |
| Oc1c(Br)cc(Br)cc1C=Nc1ccc2c(c1)OCO2 | 98.2% (inactive) | 88.5 | 98.5 | 190% (active) | 114 | 174 | 110% (inactive) | 99.3% (inactive) | 97.8% (inactive) | 98.3 | 91 |
| CC(Oc1ccc(Br)cc1)C(=O)Nc1nc(-c2ccccn2)cs1 (stereo not drawn) | 104% (inactive) | 95.9 | 105 | 241% (active) | 184 | 258 | 117% (inactive) | 92.9% (inactive) | 98.3% (inactive) | 97.2 | 93.8 |
